According to ChEMBL document CHEMBL2157936, “Structure-activity relationships for side chain oxysterol agonists of the hedgehog signaling pathway” (ACS Med Chem Lett, 2012):
Active and inactive are the calls of the source. The calls are words filed in the database; no cut-off is given here.

Key:
[1] = Selectivity ratio of agonist activity at Hh receptor over agonist activity at LXR in mouse C3H10T1/2 cells; format: functional, C3H 10T1/2
[2] = Agonist activity at LXR in mouse C3H10T1/2 cells assessed as fold increase in ABCA1 expression at 5 uM by RT-PCR analysis relative to control; format: functional, C3H 10T1/2
[3] = Agonist activity at Hh receptor in mouse C3H10T1/2 cells assessed as fold increase in Gli1 expression at 5 uM by RT-PCR analysis relative to control; format: functional, C3H 10T1/2
M210B4 [4] = assay: Agonist activity at Hh receptor in mouse M210B4 cells assessed as upregulation of Gli1 at 5 uM after 24 hrs by RT-PCR analysis relative to control; format: functional, cell-based
How it was run: (§1)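 Read-out: GLI1 or PTCH mRNA in M2-10B4 cells. Cells were pretreated for 2 h with cyclopamine (5 μM), or left without it, then given OHC (5 μM). mRNA was measured after 24 h of incubation and expressed as fold induction over the DMSO control, set at 1. Data come from a representative experiment run in triplicate.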

M210B4 [5] = assay: Agonist activity at Hh receptor in mouse M210B4 cells assessed as upregulation of Ptch at 5 uM after 24 hrs by RT-PCR analysis relative to control; format: functional, cell-based; how it was run: as §1
M210B4 [6] = assay: Induction of Hh receptor-mediated osteogenesis in mouse M210B4 cells assessed as fold increase in Osx expression at 5 uM up to 96 hrs by RT-PCR analysis relative to control; format: cell-based
How it was run: (§2)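 M2-10B4 cells received OHC (5 μM), or the 20(S)-/22(S)-OHC pair (5 μM each). Osterix and alkaline phosphatase mRNA were measured at time points of 24, 48 and 96 h. Expression is relative to the DMSO control. Data come from a representative experiment run in triplicate.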

M210B4 [7] = assay: Induction of Hh receptor-mediated osteoblast formation in mouse M210B4 cells assessed as increase in ALP expression at 5 uM after 24 hrs by RT-PCR analysis relative to control; format: cell-based; how it was run: as §2
M210B4 [8] = assay: Induction of Hh receptor-mediated osteogenesis in mouse M210B4 cells assessed as fold increase in Osx expression at 5 uM after 24 hrs by RT-PCR analysis relative to control; format: cell-based; how it was run: as §2
C3H 10T1/2 [9] = assay: (§3) Agonist activity at Hh receptor in mouse C3H10T1/2 cells assessed as increase in Gli1 expression by RT-PCR analysis; format: functional, cell-based
How it was run: (§4)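 Dose-response in C3H10T1/2 and M2-10B4 cells. Read-out: mRNA of GLI1, PTCH (Hh) or ABCA1 (LXR), expressed relative to the DMSO control. EC50 values were derived from these curves.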

[10] = as §3; format: functional, cell-based; details: C3H 10T1/2; how it was run: as §4
M210B4 [11] = assay: Agonist activity at Hh receptor in mouse M210B4 cells assessed as upregulation of Ptch at 5 uM after 24 hrs by RT-PCR analysis in presence of cyclopamine relative to control; format: functional, cell-based; how it was run: as §1
C3H 10T1/2 [12] = assay: (§5) Agonist activity at Hh receptor in mouse C3H10T1/2 cells assessed as increase in Ptch expression by RT-PCR analysis; format: functional, cell-based; how it was run: as §4
[13] = as §5; format: functional, cell-based; details: C3H 10T1/2; how it was run: as §4
M210B4 [14] = assay: Induction of Hh receptor-mediated osteogenesis in mouse M210B4 cells assessed as fold increase in Osx expression at 5 uM after 48 hrs by RT-PCR analysis relative to control; format: cell-based; how it was run: as §2
[15] = (§6) Agonist activity at Hh receptor in mouse M210B4 cells assessed as increase in Gli1 expression by RT-PCR analysis; format: functional, cell-based; how it was run: as §4
M210B4 [16] = assay: as §6; format: functional, cell-based; how it was run: as §4
M210B4 [17] = assay: Agonist activity at Hh receptor in mouse M210B4 cells assessed as upregulation of Gli1 at 5 uM after 24 hrs by RT-PCR analysis in presence of cyclopamine relative to control; format: functional, cell-based; how it was run: as §1
M210B4 [18] = assay: Ratio of EC50 for Hh receptor in mouse M210B4 cells to EC50 for Hh receptor in mouse C3H10T1/2 cells; format: cell-based
[19] = Agonist activity at LXR in mouse M210B4 cells assessed as increase in ABCA1 expression by RT-PCR analysis; format: functional, cell-based; how it was run: as §4
M210B4 [20] = assay: Induction of Hh receptor-mediated osteoblast formation in mouse M210B4 cells assessed as increase in ALP expression at 5 uM up to 96 hrs by RT-PCR analysis relative to control; format: cell-based; how it was run: as §2
C3H 10T1/2 [21] = assay: Selectivity ratio of EC50 for LXR to EC50 for Hh receptor in mouse C3H10T1/2 cells; format: cell-based
[22] = Agonist activity at LXR in mouse C3H10T1/2 cells assessed as increase in ABCA1 expression by RT-PCR analysis; format: functional, cell-based; details: C3H 10T1/2; how it was run: as §4
[23] = (§7) Agonist activity at Hh receptor in mouse M210B4 cells assessed as increase in Ptch expression by RT-PCR analysis; format: functional, cell-based; how it was run: as §4
M210B4 [24] = assay: as §7; format: functional, cell-based; how it was run: as §4
M210B4 [25] = assay: Selectivity ratio of EC50 for LXR to EC50 for Hh receptor in mouse M210B4 cells; format: cell-based
M210B4 [26] = assay: Induction of Hh receptor-mediated osteoblast formation in mouse M210B4 cells assessed as increase in ALP expression at 5 uM after 48 hrs by RT-PCR analysis relative to control; format: cell-based; how it was run: as §2

## CC(C)C[C@H](O)C[C@@H](C)[C@H]1CC[C@H]2[C@@H]3CC=C4C[C@@H](O)CC[C@]4(C)[C@H]3CC[C@]12C
[1]
  Selectivity ratio: 9
[2]
  fold change (FC): 3.6
[3]
  fold change (FC): 32.4

## CC(C)CCC[C@@H](C)[C@H]1CC[C@H]2[C@@H]3[C@@H](O)C=C4C[C@@H](O)CC[C@]4(C)[C@H]3CC[C@]12C
[1]
  Selectivity ratio: 2.6
[2]
  fold change (FC): 0.6
[3]
  fold change (FC): 1.6

## C[C@H](CCO)[C@H]1CC[C@H]2[C@@H]3CC=C4C[C@@H](O)CC[C@]4(C)[C@H]3CC[C@]12C
[1]
  Selectivity ratio: 10.4
[2]
  fold change (FC): 0.4
[3]
  fold change (FC): 4.1

## C[C@H](CCCC(C)(C)O)[C@H]1CC[C@H]2[C@@H]3CC=C4C[C@@H](O)CC[C@]4(C)[C@H]3CC[C@]12C
[1]
  Selectivity ratio: 7.1
[2]
  fold change (FC): 9.8
[3]
  fold change (FC): 69.9

## C[C@H](C(=O)CCC(C)(C)O)[C@H]1CC[C@H]2[C@@H]3CC=C4C[C@@H](O)CC[C@]4(C)[C@H]3CC[C@]12C
[2]
  fold change (FC): 21.7
[3]
  fold change (FC): 6

## CC(C)C[C@@H](O)C[C@@H](C)[C@H]1CC[C@H]2[C@@H]3CC=C4C[C@@H](O)CC[C@]4(C)[C@H]3CC[C@]12C
M210B4 [4]
  Activity: Active
[1]
  Selectivity ratio: 17.8
M210B4 [5]
  Activity: Active
M210B4 [6]
  Activity: Active
M210B4 [7]
  Activity: Active
M210B4 [8]
  fold change (FC): 5
C3H 10T1/2 [9]
  Activity: Dose-dependent effect
[10]
  EC50: 540 nM
M210B4 [11]
  Activity: inactive
C3H 10T1/2 [12]
  Activity: Dose-dependent effect
[13]
  EC50: 650 nM
M210B4 [14]
  fold change (FC): > 30
[15]
  EC50: 570 nM
M210B4 [16]
  Activity: Dose-dependent effect
[2]
  fold change (FC): 4.9
M210B4 [17]
  Activity: inactive
M210B4 [18]
  Ratio EC50: 1.06
[3]
  fold change (FC): 87.1
[19]
  EC50: 1540 nM
M210B4 [20]
  Activity: Active
C3H 10T1/2 [21]
  Ratio EC50: 3
[22]
  EC50: 1530 nM
[23]
  EC50: 580 nM
M210B4 [24]
  Activity: Dose-dependent effect
M210B4 [25]
  Ratio EC50: 3
M210B4 [26]
  Activity: Active

## CC(C)(O)CCC[C@](C)(O)[C@H]1CC[C@H]2[C@@H]3CC=C4C[C@@H](O)CC[C@]4(C)[C@H]3CC[C@@]21C
[1]
  Selectivity ratio: 4.1
[2]
  fold change (FC): 26.3
[3]
  fold change (FC): 107.8

## CC(C)(O)CC[C@](C)(O)[C@H]1CC[C@H]2[C@@H]3CC=C4C[C@@H](O)CC[C@]4(C)[C@H]3CC[C@@]21C
[1]
  Selectivity ratio: 1.8
[2]
  fold change (FC): 10.3
[3]
  fold change (FC): 18.1

## CC(C)CC[C@H](O)[C@@H](C)[C@H]1CC[C@H]2[C@@H]3CC=C4C[C@@H](O)CC[C@]4(C)[C@H]3CC[C@]12C
[1]
  Selectivity ratio: 22.8
[2]
  fold change (FC): 2.3
[3]
  fold change (FC): 52.5

## C[C@@H]([C@H]1CC[C@H]2[C@@H]3CC=C4C[C@@H](O)CC[C@]4(C)[C@H]3CC[C@]12C)[C@@H](O)CCC(C)(C)O
[1]
  Selectivity ratio: 3.4
[2]
  fold change (FC): 2.9
[3]
  fold change (FC): 9.9

## CC(C)CC[C@@H](O)[C@@H](C)[C@H]1CC[C@H]2[C@@H]3CC=C4C[C@@H](O)CC[C@]4(C)[C@H]3CC[C@]12C [22(R)-HYDROXYCHOLESTEROL]
[2]
  fold change (FC): 24.1
[3]
  fold change (FC): 4.7

## C[C@H](C(O)CCC(C)(C)O)[C@H]1CC[C@H]2[C@@H]3CC=C4C[C@@H](O)CC[C@]4(C)[C@H]3CC[C@]12C (mixture of isomers)
[2]
  fold change (FC): 0.9
[3]
  fold change (FC): 1

## CC(C)CCC[C@](C)(O)[C@H]1CC[C@H]2[C@@H]3CC=C4C[C@@H](O)CC[C@]4(C)[C@H]3CC[C@@]21C
[1]
  Selectivity ratio: 6.8
[2]
  fold change (FC): 13.4
[3]
  fold change (FC): 91.8
